≈ marks a conversion by molar mass, not a printed value.
Tests used:
Type in all cases: functional
[1] = test system: Bacillus subtilis; experiment: Antimicrobial activity against Bacillus subtilis ATCC 6633 after 24 hrs; conditions: for MIC: Bacillus subtilis, ATCC 6633, 24 h
Summary of the method: (§1)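 MIC by twofold serial dilution in Mueller-Hinton broth (MHB); MHB also used to dilute the bacterial suspension. Wells held 10^3 cfu/ml bacteria after inoculation. Controls: 80% DMSO, 20% EtOH, methanol, DMSO, PBS, organism alone and medium alone. Triplicate in each run. MIC taken as the lowest concentration completely inhibiting macroscopic growth.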

[2] = test system: Escherichia coli; experiment: Antimicrobial activity against Escherichia coli ATCC 25922 after 24 hrs; conditions: ATCC 25922, 24 h; summary of the method: as §1
[3] = test system: Staphylococcus aureus; experiment: Antimicrobial activity against Staphylococcus aureus ATCC 25923 after 24 hrs; conditions: ATCC 25923, 24 h
Summary of the method: (§2)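 Twofold serial broth dilution in Mueller-Hinton broth. MHB was used both to dilute the bacterial suspension and for the twofold compound dilutions, giving 10^3 cfu/ml bacteria per well after inoculation. Solvent, medium and organism-only wells served as controls. Each organism was run in triplicate.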

[4] = test system: Bacillus subtilis; experiment: Antimicrobial activity against ceftriazone-resistant Bacillus subtilis after 24 hrs; summary of the method: as §2
[5] = test system: Staphylococcus aureus; experiment: Antimicrobial activity against multidrug-resistant Staphylococcus aureus after 24 hrs; summary of the method: as §2
[6] = test system: Escherichia coli; experiment: Antimicrobial activity against multidrug-resistant Escherichia coli after 24 hrs; summary of the method: as §2
[7] = test system: Klebsiella pneumoniae; experiment: Antimicrobial activity against multidrug-resistant Klebsiella pneumoniae after 24 hrs; summary of the method: as §2
[8] = test system: Candida albicans; experiment: Antimicrobial activity against Candida albicans ATCC 10231 after 24 to 48 hrs
Summary of the method: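 Twofold serial dilution following CLSI M27-A. Yeast suspension made at 10^4 cfu/ml by diluting a fresh culture at McFarland 0.5 (10^6 cfu/ml). Inoculated into the diluted compound, incubated at 35 °C in a humid chamber, read after 48 h. Triplicate in each run. MIC is the lowest concentration completely inhibiting macroscopic growth.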

[9] = test system: Candida albicans; experiment: Antimicrobial activity against multidrug-resistant Candida albicans isolates after 24 to 48 hrs
Summary of the method: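 Yeast broth microdilution following CLSI M27-A, with Sabouraud dextrose medium noted for antifungal assays. Fresh cultures at McFarland 0.5 (10^6 cfu/ml) were diluted to 10^4 cfu/ml and inoculated into twofold compound dilutions. Trays were incubated at 35 °C in a humid chamber and read at 48 h, in triplicate. MIC was the lowest concentration giving complete macroscopic growth inhibition.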

[10] = test system: Klebsiella pneumoniae; experiment: Antimicrobial activity against Klebsiella pneumoniae RSHM 574 after 24 hrs; conditions: RSHM 574, 24 h; summary of the method: as §1
[11] = test system: Pseudomonas aeruginosa; experiment: Antimicrobial activity against Pseudomonas aeruginosa ATCC […] after 24 hrs; summary of the method: as §1

Which results are given for `Cc1ccc2nc(-c3ccccc3F)oc2c1`?
log(1/C) [1]: 3.959; MIC [1]: 25 mg/L (≈ 110 µM)

Which MIC [2] does the source give for `O=[N+]([O-])c1ccc2nc(Cc3ccc(Br)cc3)oc2c1` here?
The MIC was 50 mg/L (≈ 150 µM).

And the MIC [3]?
The MIC was 100 mg/L (≈ 300 µM).

And the MIC [4]?
The MIC was 25 mg/L (≈ 75 µM).

And the MIC [5]?
Its MIC is 100 mg/L (≈ 300 µM).

And the MIC [6]?
Its MIC is 100 mg/L (≈ 300 µM).

What about the MIC [7] of the same compound?
Its MIC is 100 mg/L (≈ 300 µM).

What about the MIC [8] of the same compound?
Its MIC is 50 mg/L (≈ 150 µM).

What about the MIC [9] of the same compound?
The MIC was 100 mg/L (≈ 300 µM).

And the MIC [10]?
Its MIC is 50 mg/L (≈ 150 µM).

What about the “log(1/C)” value [1] of the same compound?
Its value is 4.125.

And the MIC [1]?
The MIC was 25 mg/L (≈ 75 µM).

And the MIC [11]?
The MIC was 25 mg/L (≈ 75 µM).

With `O=[N+]([O-])c1ccc2nc(Cc3ccc(Cl)cc3)oc2c1` as the compound, how does the MIC [2] read?
The MIC was 50 mg/L (≈ 173 µM).

And the MIC [3]?
The MIC was 200 mg/L (≈ 693 µM).

What about the MIC [4] of the same compound?
Its MIC is 25 mg/L (≈ 86.6 µM).

And the MIC [5]?
Its MIC is 100 mg/L (≈ 346 µM).

What about the MIC [6] of the same compound?
The MIC was 100 mg/L (≈ 346 µM).

And the MIC [7]?
Its MIC is 100 mg/L (≈ 346 µM).

What about the MIC [8] of the same compound?
The MIC was 100 mg/L (≈ 346 µM).

What about the MIC [9] of the same compound?
The MIC was 50 mg/L (≈ 173 µM).

What about the MIC [10] of the same compound?
Its MIC is 50 mg/L (≈ 173 µM).

What about the “log(1/C)” value [1] of the same compound?
Its value is 4.364.

What about the MIC [1] of the same compound?
The MIC was 12.5 mg/L (≈ 43.3 µM).

What about the MIC [11] of the same compound?
Its MIC is 25 mg/L (≈ 86.6 µM).

Which results are given for `Nc1ccc2nc(-c3ccc(F)cc3)oc2c1`?
MIC [2]: 50 mg/L (≈ 219 µM); MIC [3]: 100 mg/L (≈ 438 µM); MIC [4]: 50 mg/L (≈ 219 µM); MIC [5]: 100 mg/L (≈ 438 µM); MIC [6]: 100 mg/L (≈ 438 µM); MIC [7]: 100 mg/L (≈ 438 µM); MIC [8]: 50 mg/L (≈ 219 µM); MIC [9]: 50 mg/L (≈ 219 µM); MIC [10]: 50 mg/L (≈ 219 µM); log(1/C) [1]: 3.659; MIC [1]: 50 mg/L (≈ 219 µM); MIC [11]: 50 mg/L (≈ 219 µM)

With `CC(C)(C)c1ccc(-c2nc3ccc(N)cc3o2)cc1` as the compound, how does the MIC [2] read?
Its MIC is 50 mg/L (≈ 188 µM).

And the MIC [3]?
The MIC was 100 mg/L (≈ 375 µM).

And the MIC [4]?
Its MIC is 25 mg/L (≈ 93.9 µM).

What about the MIC [5] of the same compound?
The MIC was 100 mg/L (≈ 375 µM).

What about the MIC [6] of the same compound?
The MIC was 100 mg/L (≈ 375 µM).

What about the MIC [7] of the same compound?
The MIC was 100 mg/L (≈ 375 µM).

What about the MIC [8] of the same compound?
Its MIC is 50 mg/L (≈ 188 µM).

And the MIC [9]?
The MIC was 50 mg/L (≈ 188 µM).

What about the MIC [10] of the same compound?
The MIC was 50 mg/L (≈ 188 µM).

What about the “log(1/C)” value [1] of the same compound?
The value was 4.027.

And the MIC [1]?
Its MIC is 25 mg/L (≈ 93.9 µM).

What about the MIC [11] of the same compound?
Its MIC is 25 mg/L (≈ 93.9 µM).

Which results are given for `Cc1ccc2nc(-c3ccc(Cl)cc3Cl)oc2c1`?
log(1/C) [1]: 4.046; MIC [1]: 25 mg/L (≈ 89.9 µM)

Which results are given for `Nc1ccc2nc(Cc3ccc(F)cc3)oc2c1`?
MIC [2]: 50 mg/L (≈ 206 µM); MIC [3]: 100 mg/L (≈ 413 µM); MIC [4]: 50 mg/L (≈ 206 µM); MIC [5]: 100 mg/L (≈ 413 µM); MIC [6]: 50 mg/L (≈ 206 µM); MIC [7]: 100 mg/L (≈ 413 µM); MIC [8]: 50 mg/L (≈ 206 µM); MIC [9]: 50 mg/L (≈ 206 µM); MIC [10]: 50 mg/L (≈ 206 µM); log(1/C) [1]: 3.685; MIC [1]: 50 mg/L (≈ 206 µM); MIC [11]: 25 mg/L (≈ 103 µM)

For `Cc1ccc(Cc2nc3cc([N+](=O)[O-])ccc3o2)cc1`, which MIC [2] is on record?
Its MIC is 50 mg/L (≈ 186 µM).

What about the MIC [3] of the same compound?
Its MIC is 50 mg/L (≈ 186 µM).

And the MIC [4]?
The MIC was 50 mg/L (≈ 186 µM).

And the MIC [5]?
Its MIC is 50 mg/L (≈ 186 µM).

And the MIC [6]?
The MIC was 50 mg/L (≈ 186 µM).

And the MIC [7]?
Its MIC is 50 mg/L (≈ 186 µM).

And the MIC [8]?
Its MIC is 50 mg/L (≈ 186 µM).

And the MIC [9]?
Its MIC is 25 mg/L (≈ 93.2 µM).

And the MIC [10]?
The MIC was 50 mg/L (≈ 186 µM).

And the “log(1/C)” value [1]?
The value was 3.73.

And the MIC [1]?
The MIC was 50 mg/L (≈ 186 µM).

What about the MIC [11] of the same compound?
The MIC was 50 mg/L (≈ 186 µM).

Which results are given for `Cc1ccc2oc(-c3ccccc3[N+](=O)[O-])nc2c1`?
log(1/C) [1]: 4.007; MIC [1]: 25 mg/L (≈ 98.3 µM)

How did the MIC [2] turn out when `O=[N+]([O-])c1ccc2nc(-c3ccccc3)oc2c1` was run?
The MIC was 50 mg/L (≈ 208 µM).

What about the MIC [3] of the same compound?
Its MIC is 200 mg/L (≈ 833 µM).

And the MIC [4]?
Its MIC is 25 mg/L (≈ 104 µM).

What about the MIC [5] of the same compound?
Its MIC is 100 mg/L (≈ 416 µM).

And the MIC [6]?
Its MIC is 25 mg/L (≈ 104 µM).

And the MIC [7]?
The MIC was 100 mg/L (≈ 416 µM).

And the MIC [8]?
Its MIC is 100 mg/L (≈ 416 µM).

What about the MIC [9] of the same compound?
Its MIC is 50 mg/L (≈ 208 µM).

And the MIC [10]?
Its MIC is 50 mg/L (≈ 208 µM).

What about the “log(1/C)” value [1] of the same compound?
The value was 3.983.

And the MIC [1]?
Its MIC is 25 mg/L (≈ 104 µM).

What about the MIC [11] of the same compound?
Its MIC is 50 mg/L (≈ 208 µM).

How did the “log(1/C)” value [1] turn out when `Cc1ccc2oc(-c3ccc(Br)cc3)nc2c1` was run?
Its value is 4.363.

And the MIC [1]?
The MIC was 12.5 mg/L (≈ 43.4 µM).

What does the source list for `Cc1ccc2nc(-c3ccc(Br)cc3)oc2c1`?
log(1/C) [1]: 4.363; MIC [1]: 12.5 mg/L (≈ 43.4 µM)

Which results are given for `COc1ccccc1-c1nc2ccc(C)cc2o1`?
log(1/C) [1]: 3.981; MIC [1]: 25 mg/L (≈ 104 µM)

Which “log(1/C)” value [1] does the source give for `Cc1ccc(-c2nc3cc(C)ccc3o2)c(C)c1` here?
Its value is 3.977.

What does the source list for `Cc1ccc2oc(-c3ccccc3Cl)nc2c1`?
log(1/C) [1]: 3.989; MIC [1]: 25 mg/L (≈ 103 µM)

What does the source list for `CO[C@H]1/C=C/O[C@@]2(C)Oc3c(C)c(O)c4c(O)c(c(/C=N/N5CCN(C)CC5)c(O)c4c3C2=O)NC(=O)/C(C)=C\C=C\[C@H](C)[C@H](O)[C@@H](C)[C@@H](O)[C@@H](C)[C@H](OC(C)=O)[C@@H]1C` [RIFAMPIN]?
MIC [2]: 8 mg/L (≈ 9.72 µM); MIC [3]: 0.5 mg/L (≈ 0.608 µM); MIC [4]: 256 mg/L (≈ 311 µM); MIC [5]: 8 mg/L (≈ 9.72 µM); MIC [6]: 64 mg/L (≈ 77.8 µM); MIC [7]: 256 mg/L (≈ 311 µM); MIC [10]: 16 mg/L (≈ 19.4 µM); MIC [11]: 32 mg/L (≈ 38.9 µM)

What does the source list for `CC1(C)S[C@@H]2[C@H](NC(=O)[C@H](N)c3ccccc3)C(=O)N2[C@H]1C(=O)O.O.O.O` [AMPICILLIN TRIHYDRATE]?
MIC [2]: 8 mg/L; MIC [3]: 0.03 mg/L; MIC [4]: 8 mg/L; MIC [5]: 2 mg/L; MIC [6]: 256 mg/L; MIC [7]: 256 mg/L; MIC [10]: 2 mg/L; MIC [1]: 0.25 mg/L; MIC [11]: 4100 mg/L

Which results are given for `C[C@@H]1[C@H](O)[C@@H](C)/C=C/C=C/C=C/C=C/C=C/C=C/C=C/[C@H](O[C@@H]2O[C@H](C)[C@@H](O)[C@H](N)[C@@H]2O)C[C@@H]2O[C@](O)(C[C@@H](O)C[C@@H](O)[C@H](O)CC[C@@H](O)C[C@@H](O)CC(=O)O[C@H]1C)C[C@H](O)[C@H]2C(=O)O` [AMPHOTERICIN B]?
MIC [8]: 1 mg/L (≈ 1.08 µM); MIC [9]: 1 mg/L (≈ 1.08 µM)

What does the source list for `Cc1ccc2oc(-c3ccccc3)nc2c1`?
log(1/C) [1]: 4.224; MIC [1]: 12.5 mg/L (≈ 59.7 µM)

Which results are given for `Cc1ccc2nc(-c3ccc(Cl)cc3)oc2c1`?
log(1/C) [1]: 4.29; MIC [1]: 12.5 mg/L (≈ 51.3 µM)
